Reference: ChEMBL document CHEMBL1155882, “Selective nucleoside triphosphate diphosphohydrolase-2 (NTPDase2) inhibitors: nucleotide mimetics derived from uridine-5'-carboxamide” (J Med Chem, 2008)

How the values were obtained:
[1] = molecular target: P2Y purinoceptor 6 (Rattus norvegicus) (UniProt Q63371); test: Antagonist activity at rat P2Y6 receptor expressed in human 1321N1 cells assessed as inhibition of UDP-induced receptor activation at 100 uM relative to UDP; assay type: functional, cell-based; set-up: scale not given: the % may be the effect or the level left
Chain of P2Y purinoceptor 6 (Rattus norvegicus) (Q63371 whole entry): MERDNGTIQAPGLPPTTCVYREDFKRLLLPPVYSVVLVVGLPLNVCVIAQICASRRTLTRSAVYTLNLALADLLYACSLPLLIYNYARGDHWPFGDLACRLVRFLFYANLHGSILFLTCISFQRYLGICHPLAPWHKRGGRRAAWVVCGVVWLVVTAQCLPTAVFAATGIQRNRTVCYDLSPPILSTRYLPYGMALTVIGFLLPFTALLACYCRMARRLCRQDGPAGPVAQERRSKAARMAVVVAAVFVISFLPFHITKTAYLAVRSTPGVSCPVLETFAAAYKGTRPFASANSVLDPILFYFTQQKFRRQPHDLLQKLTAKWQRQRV
Method in brief: (§1)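 Human 1321N1 astrocytoma cells express human P2Y2 or P2Y4, or rat P2Y6. Cells are loaded with Fura-2 AM and preincubated with compound at 100 μM. Inhibition of agonist-induced intracellular calcium release is read as Fura-2 fluorescence. The agonist is UTP for P2Y2 and P2Y4, and UDP for P2Y6.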

[2] = molecular target: T1, Ectonucleoside triphosphate diphosphohydrolase 1 (Homo sapiens) (UniProt P49961); test: Inhibition of human NTPDase 1 expressed in COS7 cells at 1mM; assay type: cell-based; settings: COS-7
T1 sequence (whole entry): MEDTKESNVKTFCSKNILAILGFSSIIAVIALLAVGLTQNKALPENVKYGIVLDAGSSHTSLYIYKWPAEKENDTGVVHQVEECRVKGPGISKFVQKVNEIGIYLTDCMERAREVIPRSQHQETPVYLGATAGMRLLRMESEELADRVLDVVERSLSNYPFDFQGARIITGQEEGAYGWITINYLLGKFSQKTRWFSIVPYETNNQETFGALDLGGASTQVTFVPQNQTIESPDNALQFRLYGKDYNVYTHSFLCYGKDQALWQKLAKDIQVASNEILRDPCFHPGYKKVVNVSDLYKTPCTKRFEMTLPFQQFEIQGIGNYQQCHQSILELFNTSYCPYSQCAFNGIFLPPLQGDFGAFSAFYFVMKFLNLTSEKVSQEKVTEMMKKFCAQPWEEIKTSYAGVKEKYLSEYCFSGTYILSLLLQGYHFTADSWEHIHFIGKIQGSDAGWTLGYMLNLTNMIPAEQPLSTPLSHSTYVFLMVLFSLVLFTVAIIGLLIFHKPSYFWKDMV
Method in brief: (§2)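 Transiently transfected COS-7 cell protein extract expressing human enzyme. 1 mM test compound with 400 μM ATP in HEPES 10 mM pH 7.4 buffer (NaCl, KCl, 1 mM MgCl2, 2 mM CaCl2), 37 °C for 10 min. Stopped at 99 °C for 5 min. Products measured by capillary electrophoresis, UV 210 nm, with UMP internal standard. Triplicates in two experiments; empty-pcDNA3 membrane control.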

[3] = molecular target: T2, Ectonucleoside triphosphate diphosphohydrolase 3 (Homo sapiens) (UniProt O75355); test: Inhibition of human NTPDase 3 expressed in COS7 cells at 1mM; assay type: cell-based; settings: COS-7
T2 sequence (whole entry): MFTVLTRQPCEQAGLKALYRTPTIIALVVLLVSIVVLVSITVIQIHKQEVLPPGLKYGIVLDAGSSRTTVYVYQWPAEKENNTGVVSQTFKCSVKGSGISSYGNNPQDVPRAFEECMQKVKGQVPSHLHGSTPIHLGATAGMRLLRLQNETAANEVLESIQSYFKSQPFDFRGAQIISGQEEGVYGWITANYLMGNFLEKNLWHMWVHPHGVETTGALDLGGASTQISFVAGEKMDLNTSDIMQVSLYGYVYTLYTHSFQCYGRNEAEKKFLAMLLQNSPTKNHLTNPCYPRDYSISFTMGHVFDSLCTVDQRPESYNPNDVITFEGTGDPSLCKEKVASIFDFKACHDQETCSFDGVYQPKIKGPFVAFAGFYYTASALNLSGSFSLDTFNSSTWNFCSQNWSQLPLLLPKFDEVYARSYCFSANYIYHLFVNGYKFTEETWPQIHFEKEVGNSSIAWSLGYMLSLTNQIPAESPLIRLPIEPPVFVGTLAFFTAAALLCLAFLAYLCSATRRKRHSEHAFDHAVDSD
Method in brief: (§3)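 NTPDase2 membranes come from stably transfected HEK 293 cells; NTPDase3 and NTPDase8 are transiently expressed in COS-7 cells as crude protein extracts. Buffer is 140 mM NaCl, 5 mM KCl, 1 mM MgCl2, 2 mM CaCl2, 10 mM HEPES pH 7.4, with 400 μM ATP, 37 °C, 10 min, stopped at 99 °C. Products are read by capillary electrophoresis (UV 210 nm, UMP internal standard).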

P2Y purinoceptor 2 [4] = molecular target: T3, P2Y purinoceptor 2 (Homo sapiens, UniProt P41231); test: Antagonist activity at human P2Y2 receptor expressed in human 1321N1 cells assessed as inhibition of UTP-induced intracellular calcium mobilization at 100 uM by FLUOstar plate reader; assay type: functional, cell-based; method in brief: as §1
T3 sequence (P41231 whole entry): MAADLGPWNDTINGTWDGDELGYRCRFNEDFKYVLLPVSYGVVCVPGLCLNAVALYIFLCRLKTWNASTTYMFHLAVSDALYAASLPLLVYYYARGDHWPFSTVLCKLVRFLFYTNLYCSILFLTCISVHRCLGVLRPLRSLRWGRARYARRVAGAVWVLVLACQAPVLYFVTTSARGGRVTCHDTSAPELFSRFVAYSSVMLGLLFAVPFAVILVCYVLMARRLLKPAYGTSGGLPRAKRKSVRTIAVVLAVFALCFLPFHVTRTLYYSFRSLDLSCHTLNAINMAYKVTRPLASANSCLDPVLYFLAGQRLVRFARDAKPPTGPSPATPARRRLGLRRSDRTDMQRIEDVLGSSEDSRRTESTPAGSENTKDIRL

[5] = Stability in simulated artificial gastric juice after 24 hrs by LC-MS analysis; assay type: physicochemical; settings: simulated gi fluid
P2Y purinoceptor 4 [6] = molecular target: T4, P2Y purinoceptor 4 (Homo sapiens, UniProt P51582); test: Antagonist activity at human P2Y4 receptor expressed in human 1321N1 cells assessed as inhibition of UTP-induced intracellular calcium mobilization at 100 uM by FLUOstar plate reader; assay type: functional, cell-based; method in brief: as §1
T4 sequence (P51582 whole entry): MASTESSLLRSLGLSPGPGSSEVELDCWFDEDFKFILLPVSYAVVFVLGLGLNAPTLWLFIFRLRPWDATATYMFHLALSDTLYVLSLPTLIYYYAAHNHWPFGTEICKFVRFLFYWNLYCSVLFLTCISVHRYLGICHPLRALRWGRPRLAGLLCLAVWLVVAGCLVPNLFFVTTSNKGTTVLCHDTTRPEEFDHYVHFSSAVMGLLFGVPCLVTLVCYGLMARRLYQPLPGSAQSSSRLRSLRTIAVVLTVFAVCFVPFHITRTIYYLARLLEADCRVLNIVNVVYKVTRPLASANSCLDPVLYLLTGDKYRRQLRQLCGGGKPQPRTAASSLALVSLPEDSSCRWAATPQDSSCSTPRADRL

P2Y purinoceptor 2 [7] = molecular target: T3, P2Y purinoceptor 2; test: Antagonist activity at human P2Y2 receptor expressed in human 1321N1 cells assessed as inhibition of UTP and ATP-induced receptor activation at 100 uM relative to UTP; assay type: functional, cell-based; set-up: scale not given: the % may be the effect or the level left; method in brief: as §1
[8] = molecular target: P2Y purinoceptor 6 (Rattus norvegicus) (UniProt Q63371); test: Antagonist activity at rat P2Y6 receptor expressed in human 1321N1 cells assessed as inhibition of UDP-induced intracellular calcium mobilization at 100 uM by NOVOstar plate reader; assay type: functional, cell-based; method in brief: as §1
[9] = molecular target: T5, Ectonucleoside triphosphate diphosphohydrolase 2 (Homo sapiens, UniProt Q9Y5L3); test: Inhibition of human NTPDase 2 expressed in HEK293 cells assessed as residual activity by capillary electrophoresis; assay type: cell-based; method in brief: as §3
T5 sequence (Q9Y5L3 whole entry): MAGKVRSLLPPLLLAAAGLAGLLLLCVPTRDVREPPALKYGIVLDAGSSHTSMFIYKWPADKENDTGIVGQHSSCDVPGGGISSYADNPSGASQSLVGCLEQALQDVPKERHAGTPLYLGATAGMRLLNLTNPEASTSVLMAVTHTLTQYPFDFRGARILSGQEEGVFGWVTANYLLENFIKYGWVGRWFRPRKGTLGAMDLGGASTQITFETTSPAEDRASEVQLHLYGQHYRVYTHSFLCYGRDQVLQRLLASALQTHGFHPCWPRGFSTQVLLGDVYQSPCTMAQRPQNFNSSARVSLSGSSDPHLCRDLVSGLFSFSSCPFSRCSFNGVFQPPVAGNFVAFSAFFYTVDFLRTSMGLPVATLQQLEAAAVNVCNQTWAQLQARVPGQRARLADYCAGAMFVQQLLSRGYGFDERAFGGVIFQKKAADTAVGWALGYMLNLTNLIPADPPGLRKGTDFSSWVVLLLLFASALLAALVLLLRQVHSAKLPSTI

[10] = Metabolic stability in rat liver microsomes after 24 hrs by LC-MS analysis; assay type: ADME, Microsome; settings: read-out: Stability
[11] = molecular target: T6, Ectonucleoside triphosphate diphosphohydrolase 8 (Homo sapiens) (UniProt Q5MY95); test: Inhibition of human NTPDase 8 expressed in COS7 cells at 1mM; assay type: cell-based; settings: COS-7; method in brief: as §2
T6 sequence (whole entry): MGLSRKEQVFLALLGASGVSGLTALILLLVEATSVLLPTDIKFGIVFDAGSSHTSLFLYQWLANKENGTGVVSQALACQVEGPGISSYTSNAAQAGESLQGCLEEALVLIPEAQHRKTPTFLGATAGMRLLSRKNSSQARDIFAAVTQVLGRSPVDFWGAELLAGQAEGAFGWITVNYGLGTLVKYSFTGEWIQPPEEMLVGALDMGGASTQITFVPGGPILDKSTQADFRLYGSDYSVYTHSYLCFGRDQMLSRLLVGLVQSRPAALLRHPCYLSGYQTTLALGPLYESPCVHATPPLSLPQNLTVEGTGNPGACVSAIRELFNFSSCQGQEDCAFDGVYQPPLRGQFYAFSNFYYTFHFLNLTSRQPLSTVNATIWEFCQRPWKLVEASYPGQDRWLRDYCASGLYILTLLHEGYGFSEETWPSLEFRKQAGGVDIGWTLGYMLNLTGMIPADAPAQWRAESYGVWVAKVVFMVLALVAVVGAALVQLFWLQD

P2Y purinoceptor 4 [12] = molecular target: T4, P2Y purinoceptor 4; test: Antagonist activity at human P2Y4 receptor expressed in human 1321N1 cells assessed as inhibition of UTP-induced receptor activation at 100 uM relative to UTP; assay type: functional, cell-based; set-up: scale not given: the % may be the effect or the level left; method in brief: as §1
[13] = Chemical stability in 0.001 N aqueous sodium hydroxide at pH 11 by LC-MS analysis; assay type: physicochemical; settings: buffer
Method in brief: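 Compound from a 2 mM aqueous stock (20 mM NH4OAc) is diluted 10 μL into 990 μL of 0.001 N NaOH (pH 11). It is incubated 2 or 24 h at 37 °C and analysed by C18 LC–ESI-MS, with detection limit about 0.1 μg/mL.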

[14] = molecular target: T7, Ectonucleoside triphosphate diphosphohydrolase 2 (Homo sapiens) (UniProt Q9Y5L3); test: Inhibition of human NTPDase 2 expressed in HEK293 cells at 1mM; assay type: cell-based
T7 sequence (whole entry): T5 sequence (Q9Y5L3 whole entry)
Method in brief: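 Membranes from HEK 293 cells stably expressing human NTPDase2 (geneticin selection), prepared by differential and sucrose-gradient centrifugation. 1 mM test compound with 400 μM ATP in 10 mM HEPES pH 7.4 saline (1 mM MgCl2, 2 mM CaCl2), 37 °C for 10 min. Heat-stopped at 99 °C. Nucleotides separated by capillary electrophoresis, UV 210 nm, UMP internal standard. Triplicates, two experiments.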

[15] = molecular target: T8, Ectonucleoside triphosphate diphosphohydrolase 8 (Homo sapiens, UniProt Q5MY95); test: Inhibition of human NTPDase 8 expressed in COS7 cells; assay type: cell-based, COS-7; method in brief: as §3
T8 sequence (Q5MY95 whole entry): T6 sequence (whole entry)

| inhibition [2] [%] | inhibition [3] [%] | inhibition (P2Y purinoceptor 2 [4]) [%] | inhibition [11] [%] | inhibition [14] [%] | SMILES | Activity [1] [%] | Stability [5] | inhibition (P2Y purinoceptor 4 [6]) [%] | Activity (P2Y purinoceptor 2 [7]) [%] | inhibition [8] [%] | IC50 [9] [µM] | remaining at 24 h [10] [%] | Activity (P2Y purinoceptor 4 [12]) [%] | Stability [13] | Ki [15] [µM] |
| --- | --- | --- | --- | --- | --- | --- | --- | --- | --- | --- | --- | --- | --- | --- | --- |
| 0 | 0 | 32 | 0 | 0 | CCOP(=O)(CNC(=O)CCCNC(=O)[C@H]1O[C@@H](n2cnc3c(N)ncnc32)[C@H](O)[C@@H]1O)OCC | – | – | – | – | – | – | – | – | – | – |
| 0 | 22 | -7 | 0 | – | CCOP(=O)(CCNC(=O)CNC(=O)[C@H]1O[C@@H](n2ccc(=O)[nH]c2=O)[C@H](O)[C@@H]1O)OCC | – | – | 8 | – | 9 | – | – | – | – | – |
| 0 | 0 | 29 | 0 | 0 | CCOP(=O)(CNC(=O)CCNC(=O)[C@H]1O[C@@H](n2cnc3c(N)ncnc32)[C@H](O)[C@@H]1O)OCC | – | – | – | – | – | – | – | – | – | – |
| 0 | 0 | 43 | 0 | – | CCOP(=O)(CNC(=O)CCNC(=O)[C@H]1O[C@@H](n2ccc(=O)[nH]c2=O)[C@H](O)[C@@H]1O)OCC | -16 | – | 6 | 13 | -3 | – | – | 11 | – | – |

| SMILES | inhibition [2] [%] | inhibition [3] [%] | inhibition (P2Y purinoceptor 2 [4]) [%] | inhibition [11] [%] | inhibition [14] [%] | Activity [1] [%] | Stability [5] | inhibition (P2Y purinoceptor 4 [6]) [%] | Activity (P2Y purinoceptor 2 [7]) [%] | inhibition [8] [%] | IC50 [9] [µM] | remaining at 24 h [10] [%] | Activity (P2Y purinoceptor 4 [12]) [%] | Stability [13] | Ki [15] [µM] |
| --- | --- | --- | --- | --- | --- | --- | --- | --- | --- | --- | --- | --- | --- | --- | --- |
| CCOP(=O)(Cc1ccc(NC(=O)CNC(=O)[C@H]2O[C@@H](n3ccc(=O)[nH]c3=O)[C@H](O)[C@@H]2O)cc1)OCC | 50 | 0 | 22 | 0 | – | -7 | Stable | 4 | -21 | -10 | 42 | > 95 | -42 | Stable | – |
| CCOP(=O)(CNC(=O)CNC(=O)[C@H]1O[C@@H](n2ccc(=O)[nH]c2=O)[C@H](O)[C@@H]1O)OCC | – | 0 | – | 0 | – | 12 | – | 38 | 58 | 17 | 374 | – | 46 | – | – |
| CCOP(=O)(Cc1ccc(NC(=O)CCCNC(=O)[C@H]2O[C@@H](n3cnc4c(N)ncnc43)[C@H](O)[C@@H]2O)cc1)OCC | – | 0 | 37 | – | – | – | – | – | – | – | – | – | – | – | 255 |
